# Source: PubChem BioAssay
# Sampled rows, rich in hits. Any-hit rate of the full collection: about 2.6%.
# FN deposit inh: fibronectin deposition inhibition. hit rate 0.086% among 350,000. AH1F fibroblasts, Alexa488-fibronectin deposition fluorescence, overnight. inhibition, % at 12.6 µM;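 active = mean inhibition across replicates of 30% or more, regardless of how many single replicates reach that level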;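 also: positive control wells lacked labelled fibronectin entirely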
#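 Measured by – fluorescence 485/525 nm · System – AH1F fibroblast monolayer, labelled fibronectin deposition · Amount – 10000 cells per well · Buffer or medium – serum-reduced DMEM (2% serum) · Doses – single dose, pinned · Also added – fluorescent fibronectin at 24 nM final · Schedule – 1 h cell attachment, overnight exposure to compound and label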
# rRNA inh HTS: selective bacterial rRNA inhibition in E. coli; hit rate 1.6% among 350,000; E. coli WT GFP vs humanized-ribosome RFP mutants, fluorescence, 24 h; hits give low values; DMSO median 0, no signal -100; GFP signal change (wild-type ribosome), % (concentration not given with the values);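 active = significant combined selectivity score with lowered wild-type GFP, culture density cut under 30%, mutant RFP and density less affected; inactive = any of these conditions unmet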
# Env fusion inh: blocks HIV Env-driven cell-cell fusion; HeLa-JRFL Env/CEM21 cell fusion, luciferase; inhibition, % at 12.3 µM; hit rate 1.1% among 360,000;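 active = mean replicate inhibition score of at least 50 and every replicate individually at or above 50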;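 also: 0% = plate neutral controls and 100% = maraviroc near 300 nM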
# miR-122 sensor: blocks miR-122 activity in Huh7 sensor cells | Huh7 miR-122 Renilla luciferase sensor, 48 h; neutral wells = 0, positive control = 100 | AID 602342 | activation (reporter increase), % at 12.5 µM | hit rate 0.3% among 340,000;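 active = mean replicate activation score at least 90 and every replicate individually at or above 90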;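 also: higher luciferase means less miR-122 activity so hits act as miR-122 inhibitors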
# S100A4 MyoIIA: blocks human S100A4 binding to myosin IIA peptide | S100A4/TAMRA-MyoIIA peptide fluorescence polarization | inhibition, % at 10.7 µM | hit rate 0.14% among 360,000 | P26447;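 active = mean inhibition of at least 70% across replicates, with every replicate also reaching that level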
# Target sequence (P26447 whole entry, looked up): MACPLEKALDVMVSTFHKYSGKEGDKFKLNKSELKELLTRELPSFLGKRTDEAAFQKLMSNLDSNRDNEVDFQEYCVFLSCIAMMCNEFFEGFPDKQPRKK
#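 Test system: S100A4 monomer protein. Medium: HEPES buffer with Ca2+, pH 7.2. Reagent: fluorescent myosin IIA peptide, 5 nM. Compound dosing: single-point compound testing. Timing: 5 min between mix addition and reading. Benchmarks: DMSO neutral and TFP positive wells.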
# Vif imaging: HIV Vif inhibition. HEK293T cells, Vif self-association by quenched fluorescence, imaging, 24 h. inhibition, % at 7.49 µM. hit rate 0.35% among 340,000; in the data active = inhibition above about 50%, passing the limit was not always enough
# An asterisk follows results filed as active; u = inconclusive; x = no result given; [ ] = dose if it differs, or a comment.
SMILES,FN deposit inh,rRNA inh HTS,Env fusion inh,miR-122 sensor,S100A4 MyoIIA,Vif imaging
Cc1ccc([N+](=O)[O-])cc1N(CC(=O)Nc1ccc(S(=O)(=O)Nc2cccc(C(F)(F)F)c2)cc1)S(C)(=O)=O,x,x,x,123.1*,x,-11.3
Cc1ccc(S(=O)(=O)NCC(=O)N/N=C/c2ccc(Cl)cc2Cl)cc1,4.6,-34.7,x,1.5,17.1,-3.9
CC(=O)c1ccc([C@H]2C[C@@]34CN(C(=O)OC(C)(C)C)S(=O)(=O)[C@H]3C[C@H]2O4)cc1,1.1,7.6,67.7*,-3.3,-6.0,-4.7
CCC(=O)N[C@H]1C=C[C@@H](CC(=O)NCC2CC2)O[C@@H]1CO,-8.0,-0.5,x,x,17.7,x
Cc1cc(Cl)ccc1NC(=S)NC(C)(C)C,x,-35.4*,7.0,-12.6,24.9,9.9
COCCN(C(=O)CCl)C(C(=O)NC1CCCCC1)c1ccccc1C (stereo unspecified),-3.2,-6.1,60.1*,-6.1,1.2,-1.5
O=C(Nc1cccc(Cl)c1)N1CCN(C2c3ccccc3-c3ccccc32)CC1,-1.6,3.0,-6.8,x,-2.3,10.2
COC(=O)C[C@@H]1CC[C@@H]2[C@H](COC[C@@H](O)CN2S(=O)(=O)c2ccccc2C)O1,0.1,1.4,x,6.0[16.7 µM],16.5,x
O=C(N=Nc1c(O)[nH]c2ccc(Br)cc12)c1ccco1,-4.0,-5.9,-10.1,1.3,-15.5,x
CC(=O)c1cccc(NC(=O)C(C)OC(=O)CCCN=C2NS(=O)(=O)c3ccccc32)c1 (stereo unspecified),-11.9,3.6,-2.2,x,-8.8,0.8
COc1ccc(-n2c(C)c(C(C)=O)c3cc(OC(C)=O)ccc32)cc1,0.1,-23.6*,49.8,18.5,-3.1,-2.7
CC(=O)N1CC(=O)N2[C@H](CO)[C@@H](c3ccc(-c4ccccc4)cc3)[C@@H]2C1,x,3.8,x,x,x,x
O=C(c1cccc(Cl)c1)N1CCC(=O)N(C(COCc2cccc(Cl)c2)Cc2ccccc2)CC1 (stereo unspecified),-1.4,-8.2,59.6*,1.3,-19.6,-7.3
COc1ccc(NC(=O)N(C)C[C@@H]2Oc3c(NS(=O)(=O)c4ccc(F)cc4)cccc3C(=O)N([C@@H](C)CO)C[C@@H]2C)cc1,x,0.9,-13.6[16.7 µM],3.4[16.7 µM],x,x
C/C=C/c1cnc2c(c1)C(=O)N([C@@H](C)CO)C[C@H](C)[C@@H](CN(C)C(=O)C1CCC1)O2,-6.0,1.1,-17.4[16.7 µM],7.0[16.7 µM],x,x
COc1ccc(CN(C)C[C@@H]2OCc3cn(nn3)CCCC(=O)N([C@H](C)CO)C[C@@H]2C)cc1,2.1,0.3,x,2.2[16.7 µM],0.4,x
COCCN(C(=O)CNC(=O)c1ccco1)C(C(=O)NC1CCCC1)c1cccc(OC)c1 (stereo unspecified),11.1,4.3,9.5,0.5,1.4,51.9*
COC(=O)c1ccc(CN2CC(=O)N3[C@H](CO)[C@H](c4ccc(-c5ccccc5)cc4)[C@H]3C2)cc1,x,-3.7,x,x,x,x
CCOC(=O)C1=C(C)NC2=C(C(=O)CCC2)C1c1cn(Cc2ccc(Cl)cc2Cl)nc1-c1ccccc1 (stereo unspecified),0.3,x,121.4*,6.1,x,3.6
O=C(Cc1ccccc1)Nc1ccc2c(c1)C(=O)N(CC1CCCO1)C2=O (stereo unspecified),x,2.6,-4.8,x,-0.6,50.1*
O=C(Nc1ccc(Cl)c(Cl)c1)N[C@H]1CC[C@H](CCn2cc(C3CCCCC3)nn2)O[C@@H]1CO,-11.5,-33.8,62.8*[16.7 µM],x,8.9,x
CCCCOc1ccc(N=Nc2ccc(N)nc2N)cn1,-6.4,-25.4*,-60.3,x,-3.4,-2.9
Cc1cc(C)cc(NC2=NC3(CCCCC3)N=C(N)N2)c1,x,x,x,108.7*,x,0.7
CCCCCCCCN1C(=O)[C@H](CC(=O)N2CCCCC2)C[C@@]2(C(=O)OCC)CCCC=C12,-0.6,x,89.2*,x,-5.1,x
COc1cc2oc(=O)cc(-c3ccc(-c4ccc(OC(F)(F)F)cc4)cc3)c2c(OC)c1OC,x,16.4,-2.1,-8.5,10.2,-3.2
SMILES,FN deposit inh,rRNA inh HTS,Env fusion inh,miR-122 sensor,S100A4 MyoIIA,Vif imaging
COc1ccc(CN(C)C[C@@H]2OCCCC[C@H](C)Oc3ccc(NC(=O)NC4CCCCC4)cc3C(=O)N([C@@H](C)CO)C[C@@H]2C)cc1,9.3,6.1,-16.0[16.7 µM],-2.1[16.7 µM],7.1,x
COc1ccccc1-c1ccc2c(c1)O[C@@H](CN(C)S(=O)(=O)c1ccc(F)cc1)[C@@H](C)CN([C@H](C)CO)S2(=O)=O,x,-1.0,x,-24.0[16.7 µM],-33.7,x
CCOC(=O)CC(=O)CSc1nc2c(sc(=S)n2-c2ccc(OCC)cc2)c(=O)[nH]1,0.1,-27.5*,x,-2.8,-4.1,-9.9
CCN1CCN(C(c2cccnc2)c2c(NC(=O)c3ccco3)sc(C)c2C)CC1 (stereo unspecified),6.7,15.1,x,-3.8,-3.9,-1.3
O=C(NCC(c1ccco1)N1CCCC1)c1ccc(S(=O)(=O)Nc2ccc(F)cc2)cc1 (stereo unspecified),2.2,8.5,-1.7,-2.2,-0.7,-4.0
C[C@H](CO)N1C[C@H](C)[C@@H](CN(C)S(=O)(=O)c2cn(C)cn2)OCCCC[C@H](C)Oc2ccc(NC(=O)C3CCCCC3)cc2C1=O,x,0.6,-8.4[16.7 µM],1.3[16.7 µM],-23.8,x
C[C@@H]1CCCCO[C@@H](CN(C)Cc2ccc(C(=O)O)cc2)[C@H](C)CN([C@H](C)CO)C(=O)c2cc(NC(=O)CCCN(C)C)ccc2O1,x,2.2,-24.7[16.7 µM],5.6[16.7 µM],130.5*,x
OC(CNc1ccnc2cc(Cl)ccc12)CNC1CCCCC1 (stereo unspecified),4.8,x,2.2,-15.5,-0.4,2.0
C[C@H](CO)N1C[C@H](C)[C@@H](CN(C)C(=O)C2CC2)Oc2ncc(C3=CCCC3)cc2C1=O,x,-0.9,7.5[16.7 µM],-3.8[16.7 µM],x,x
COC(=O)[C@]12C[C@H](CC(=O)N3CCCC3)C(=O)N(CCC3=CCCCC3)C1=C[C@H](COCc1ccccc1)O[C@@H]2C,0.0,-13.1,5.7,x,2.3,x
O=C(CNC(=O)c1ccco1)OCc1ccc(C(=O)c2ccccc2)cc1,x,-33.1*,8.9,x,0.5,1.5
CC(=O)Nc1ccc(NC(=O)C2Cc3c(-c4ccc5c(c4)OCO5)ccnc3O2)cc1 (stereo unspecified),4.6,0.3,4.0,1.7,-3.3,x
C/C(=N\NC(=O)COc1ccccc1-c1ccccc1)c1ccccn1,-3.0,-49.5*,10.6,5.1,-2.0,-8.8
Cc1cc(NS(=O)(=O)c2ccccc2)cc(Cl)c1O,5.1,x,-31.2,u,x,11.6
COC(=O)[C@]12C[C@H](CC(=O)N3CCN(C(=O)C4CC4)CC3)C(=O)N(CCC3=CCCCC3)C1=C[C@H](C(C)(C)C)O[C@@H]2C,-3.7,1.4,56.8*,x,1.0,x
C[C@@H]1CN([C@@H](C)CO)C(=O)c2cc(NC(=O)CCCCCC(=O)Nc3ccccc3N)ccc2O[C@@H]1CN(C)Cc1ccncc1,x,3.8,x,x,-17.2,x
Cc1ccc(N(CC(=O)NCc2ccco2)S(=O)(=O)c2ccccc2)cc1,30.1*,x,-45.2,3.0,x,-1.8
O=C(CN1C(=O)NC2(CCCCCC2)C1=O)Nc1ccccc1[N+](=O)[O-],1.2,-8.2,9.7,158.7*,-0.4,4.1
CCOC(=O)c1ccc2c(c1)nc(SCC(=O)N1CCOCC1)n2CC,-4.5,-39.0*,7.1,x,3.8,-2.5
Cc1cccc(S(=O)(=O)N2CC[C@@H]3[C@H](CO)N(C)c4ccc(-c5ccc(C#N)cc5)cc4[C@@H]32)c1,9.6,1.2,x,-4.3[16.7 µM],-12.9,x
c1ccc(CSc2ncnc3ccccc23)cc1,0.9,-53.1,18.3,-4.8,-1.8,x
Nc1cc(=O)[nH]c(SCCSc2cc(Cl)ccc2Cl)n1,4.4,11.7,69.2*,-1.5,-4.4,-6.7
CCOc1ccc(NC(=O)c2ccc(CN3CCc4ccccc4C3)cc2)cc1,2.1,9.5,31.4,-4.3,-2.3,-9.2
